The species named for one assay is Homo sapiens. As to the kind of experiment: Selectivity ratio of IC50 for human geranylgeranyltransferase-1 to IC50 for human farnesyltransferase.
For assay [1], the target named is Geranylgeranyl transferase type 1 (Mus musculus, UniProt Q61239+Q8BUY9). The assay can be described thus: Inhibition of Rap1A geranylgeranylation expressed in mouse NIH3T3 cells. The assay is classed as functional, cell-based. The method, boiled down:
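Oncogenic H-Ras-transformed NIH3T3 cells were treated with a range of inhibitor concentrations. […] Detection used peroxidase-conjugated secondary antibodies and enhanced chemiluminescence. IC50 is the mean of three independent assays ± SD unless stated otherwise.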

In assay [2] the target is Geranylgeranyl transferase type I (Homo sapiens, UniProt P49354+P53609). As to the kind of experiment: Inhibition of human geranylgeranyltransferase-1 assessed as incorporation of [3H]GGPP into H-Ras-CVLL. The assay is classed as protein-complex assay. The method, boiled down:
(§1)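 In vitro radiometric assay measuring transfer of [3H]FPP (FTase) or [3H]GGPP (GGTase-I) onto recombinant H-Ras-CVLS or H-Ras-CVLL, respectively.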

Assay [3] deals with Protein farnesyltransferase (Homo sapiens, UniProt P49354+P49356). The assay can be described thus: Inhibition of human farnesyltransferase assessed as incorporation of [3H]FPP into H-Ras-CVLS. The assay is classed as protein-complex assay. In a few lines: as §1
Assay [4] deals with Protein farnesyltransferase (Mus musculus, UniProt Q61239+Q8K2I1). As to the kind of experiment: Inhibition of H-Ras farnesylation expressed in mouse NIH3T3 cells. The assay is classed as functional, cell-based. In a few lines: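 Oncogenic H-Ras-transformed NIH3T3 cells were treated with a range of inhibitor concentrations. Detection used peroxidase-conjugated secondary antibodies and enhanced chemiluminescence. IC50 is the mean of three independent assays ± SD unless stated otherwise.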

Each structure is given as a SMILES string.

What is called IC50 is the concentration that gives 50% inhibition. With `Cn1cnc(S(=O)(=O)N(CCN(Cc2cncn2C)c2ccc(C#N)cc2)Cc2ccc(-n3cccc3)cc2)c1`, the Selectivity ratio in the assay filed under Homo sapiens stood at 15. The IC50 was more than 10000 nM in assay [1], 5800 nM in assay [2], 390 nM in assay [3] and 4000 nM in assay [4].

Turning to `Cn1cnc(S(=O)(=O)N(CCN(Cc2cncn2C)c2ccc(C#N)cc2)Cc2ccoc2)c1`, in the assay listed under Homo sapiens, the Selectivity ratio is 19. Moreover, the IC50 in assay [1] is more than 10000 nM; in assay [2], 6100 nM; in assay [3], 320 nM; in assay [4], 650 nM.

Turning to `Cc1cccc(CN(CCN(Cc2cncn2C)c2ccc(C#N)cc2)S(=O)(=O)c2cn(C)cn2)c1`, the Selectivity ratio in the assay filed under Homo sapiens came to 12. Moreover, the IC50 in assay [1] is more than 10000 nM; in assay [2], 630 nM; in assay [3], 54 nM; in assay [4], 300 nM.

`Cn1cnc(S(=O)(=O)N(CCN(Cc2cncn2C)c2ccc(C#N)cc2)CC(=O)NC(C)(C)C)c1`: the Selectivity ratio in the assay filed under Homo sapiens is more than 7.1. Also, the half-maximal inhibitory concentration (IC50) in assay [1] was more than 10000 nM; in assay [2], more than 10000 nM; in assay [3], 1400 nM; in assay [4], more than 10000 nM.

On to `Cn1cncc1CN(CCN(CC1CCCCC1)S(=O)(=O)c1ccccn1)c1ccc(C#N)cn1`, for which the Selectivity ratio in the assay listed under Homo sapiens came to 2. The half-maximal inhibitory concentration (IC50) was 19000 nM in assay [1], 690 nM in assay [2], 350 nM in assay [3] and 288 nM in assay [4].

Take `Cn1cnc(S(=O)(=O)N(CCN(Cc2cncn2C)c2ccc(C#N)cc2)Cc2ccco2)c1`: the Selectivity ratio in the assay filed under Homo sapiens amounted to 15. For the same compound, the IC50 in assay [1] is more than 10000 nM; in assay [2], 13400 nM; in assay [3], 870 nM; in assay [4], 800 nM.

Turning to `Cn1cncc1CN(CCN(Cc1ccccc1)S(=O)(=O)c1ccccc1)c1ccc(C#N)cc1`, the Selectivity ratio in the assay listed under Homo sapiens is 7.6. Further, the half-maximal inhibitory concentration (IC50) in assay [1] was more than 10000 nM; in assay [2], 310 nM; in assay [3], 41 nM; in assay [4], 300 nM.

In the case of `C=C(C)CN(CCN(Cc1cncn1C)c1ccc(C#N)cc1)S(=O)(=O)c1cn(C)cn1`, the Selectivity ratio in the assay filed under Homo sapiens was found to be 5.3. Further, the half-maximal inhibitory concentration (IC50) in assay [1] is more than 10000 nM; in assay [2] it was 600 nM; in assay [3], 114 nM; in assay [4], more than 10000 nM.

As for `Cn1cnc(S(=O)(=O)N(CCN(Cc2cncn2C)c2ccc(C#N)cc2)Cc2ccc(C#N)cc2)c1`, the Selectivity ratio in the assay listed under Homo sapiens is 18. Also, the IC50 in assay [1] was more than 10000 nM; in assay [2], 6500 nM; in assay [3], 370 nM; in assay [4] it was more than 10000 nM.

`Cn1cncc1CN(CCN(Cc1ccccc1)S(=O)(=O)c1cccs1)c1ccc(C#N)cc1`: the Selectivity ratio in the assay listed under Homo sapiens was 200. In addition, the IC50 is more than 10000 nM in assay [1], 10000 nM in assay [2], 50 nM in assay [3] and 500 nM in assay [4].

Turning to `Cn1cnc(S(=O)(=O)N(CCN(Cc2cncn2C)c2ccc(C#N)cc2)Cc2ccc(-c3ccccc3)cc2)c1`, the Selectivity ratio in the assay filed under Homo sapiens was determined as 4.3. For the same compound, the half-maximal inhibitory concentration (IC50) in assay [1] was more than 10000 nM; in assay [2] it was 7300 nM; in assay [3] it was 1700 nM; in assay [4], 5000 nM.

On to `Cn1cnc(S(=O)(=O)N(CCN(Cc2cncn2C)c2ccc(C#N)cc2)Cc2ccsc2)c1`, for which the Selectivity ratio in the assay filed under Homo sapiens is 14. In addition, the IC50 in assay [1] was more than 10000 nM; in assay [2], 940 nM; in assay [3], 67 nM; in assay [4] it was 400 nM.

Consider `Cn1cnc(S(=O)(=O)N(CCN(Cc2cncn2C)c2ccc(C#N)cc2)CC2CCN(c3ncccn3)CC2)c1`, for which, in the assay filed under Homo sapiens, the Selectivity ratio was more than 20. The 50% inhibitory concentration (IC50) in assay [1] is more than 10000 nM; in assay [2] it was more than 10000 nM; in assay [3], 510 nM; in assay [4], more than 10000 nM.

Regarding `Cn1cnc(S(=O)(=O)N(CCN(Cc2cncn2C)c2ccc(C#N)cc2)Cc2cccc(-c3ccccc3)c2)c1`, the Selectivity ratio in the assay filed under Homo sapiens worked out at 2.4. For the same compound, the concentration for half-maximal inhibition (IC50) in assay [1] was more than 10000 nM; in assay [2] it was 550 nM; in assay [3], 230 nM; in assay [4], 3000 nM.

On to `Cn1cnc(S(=O)(=O)N(CCN(Cc2cncn2C)c2ccc(C#N)cc2)CCn2cccc2)c1`, for which the Selectivity ratio in the assay listed under Homo sapiens amounted to 17. Further, the concentration for half-maximal inhibition (IC50) in assay [1] is more than 10000 nM; in assay [2], 510 nM; in assay [3], 30 nM; in assay [4] it was 4300 nM.

With `Cn1cnc(S(=O)(=O)N(CCN(Cc2cncn2C)c2ccc(C#N)cc2)CC2CC2)c1`, the Selectivity ratio in the assay filed under Homo sapiens is more than 17. Moreover, the half-inhibitory concentration (IC50) was more than 10000 nM in assay [1], more than 10000 nM in assay [2], 590 nM in assay [3] and more than 10000 nM in assay [4].

`Cn1cncc1CN(CCN(Cc1ccccc1)S(=O)(=O)c1cccc2cccnc12)c1ccc(C#N)cc1`: the Selectivity ratio in the assay listed under Homo sapiens stood at 333. For the same compound, the half-maximal inhibitory concentration (IC50) was more than 10000 nM in assay [1], 10000 nM in assay [2], 30 nM in assay [3] and 600 nM in assay [4].

The record behind these values is ChEMBL document CHEMBL1255187, “Structure-based design and synthesis of potent, ethylenediamine-based, mammalian farnesyltransferase inhibitors as anticancer agents” (J Med Chem, 2010).
